The values that follow come from ChEMBL document CHEMBL1125718, “Synthesis and biological evaluation of dipeptidyl and tripeptidyl polyoxin and nikkomycin analogues as anticandidal prodrugs” (1991).

As usually defined, the MIC is the smallest concentration in the dilution series that meets the test's criterion for growth inhibition.

Converted amounts (≈) assume the structure as drawn.

In assay [1] the test system is Candida albicans. Description: Compound was tested for its lowest concentration at which growth of 124 strain of Candida albicans was clearly inhibited. It counts as functional.
Assay [2] has as its system Candida albicans. Description: Compound was tested for its lowest concentration at which growth of H-317 strain of Candida albicans was clearly inhibited. It counts as functional.
Assay [3] concerns the target Chitin synthase 1 (Candida albicans) (UniProt P23316). Description: Compound was tested for its ability to inhibit chitin synthetase using Candida albicans strain H-317. It counts as functional. An outline of the steps:
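Mixed membrane fraction from C. albicans H-317 was used as the source of total chitin synthetase. Activity was measured with and without polyoxin compounds as N-acetylglucosamine incorporation into chitin. The value is the concentration giving 50% inhibition.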

The subject of assay [4] is Candida albicans. Description: Compound was tested for its lowest concentration at which growth of 124N5 strain of Candida albicans was clearly inhibited. It counts as functional.
For assay [5], the system named is Candida albicans. Description: Compound was tested for rate of hydrolysis (percent hydrolyzed per 10 min) by cell extract from Candida albicans H-317. It is filed as functional. In short, it runs like this: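 Antibiotic (0.5 mg in H2O–DMSO 50:50) was mixed with cell extract of C. albicans H-317 (3.75 mg protein/mL) and incubated at 36 °C. Portions were withdrawn every 20 min and analysed directly by TLC and HPLC. Nle-UPOC served as control.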

Assay [6] has as its system Candida albicans. Description: (§1) Compound was tested for percent inhibition of transport of (Leu)2 into Candida albicans H-317. It is filed as functional. Details: concentration or dose not given beside the values. In short, it runs like this:
(§2)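 Uptake of labeled dileucine was measured with analogues added at 10-fold the molar concentration of the transport substrate. Samples were taken at 0, 1, 2, 3 and 4 min, collected on prewet 0.45 µm filters and washed twice with cold water. Rate was expressed as nmol peptide per mg dry-weight cells per min.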

Assay [7] relates to Candida albicans. Description: Compound was tested for percent inhibition of transport of (Met)3 into Candida albicans H-317. Details: concentration or dose not given beside the values.
Assay [8] has as its system Candida albicans. Described as above. More on the design: concentration or dose not given beside the values. This is another data set of the same source.
Assay [9] relates to Candida albicans. The assay is described as above.
Assay [10] has as its system Candida albicans. The description is as §1. It counts as functional. An outline of the steps: as §2

Chitin synthase 1 (Candida albicans), sequence (P23316 whole entry, looked up): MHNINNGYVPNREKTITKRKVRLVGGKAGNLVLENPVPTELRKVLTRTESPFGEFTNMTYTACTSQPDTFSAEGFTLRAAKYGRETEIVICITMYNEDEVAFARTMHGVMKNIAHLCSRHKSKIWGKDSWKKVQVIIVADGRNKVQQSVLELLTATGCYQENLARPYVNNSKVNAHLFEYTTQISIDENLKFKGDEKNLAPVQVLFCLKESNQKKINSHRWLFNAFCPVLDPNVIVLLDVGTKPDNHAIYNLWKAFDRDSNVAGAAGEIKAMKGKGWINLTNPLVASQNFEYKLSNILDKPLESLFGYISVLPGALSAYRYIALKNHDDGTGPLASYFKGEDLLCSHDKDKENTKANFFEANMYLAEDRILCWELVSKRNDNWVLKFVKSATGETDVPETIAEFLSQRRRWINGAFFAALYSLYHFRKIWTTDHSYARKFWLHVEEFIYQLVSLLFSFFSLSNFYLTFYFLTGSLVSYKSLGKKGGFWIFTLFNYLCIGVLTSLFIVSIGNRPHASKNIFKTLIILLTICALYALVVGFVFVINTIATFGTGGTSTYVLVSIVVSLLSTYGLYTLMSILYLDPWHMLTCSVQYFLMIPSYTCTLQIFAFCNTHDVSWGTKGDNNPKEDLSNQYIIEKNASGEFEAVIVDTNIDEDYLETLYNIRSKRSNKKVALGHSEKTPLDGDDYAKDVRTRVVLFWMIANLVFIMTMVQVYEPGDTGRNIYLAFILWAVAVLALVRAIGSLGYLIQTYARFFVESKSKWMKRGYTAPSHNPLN

As for `C[C@@H]([C@H](N)C(=O)N[C@H](C(=O)O)[C@H]1O[C@@H](n2cc(C=O)nc2O)[C@H](O)[C@@H]1O)[C@H](O)c1ccc(O)cn1`, the MIC against Candida albicans [1] amounted to 2.5 mg/L (≈ 5.05 µM); against Candida albicans [2], 5 mg/L (≈ 10.1 µM); against Candida albicans [4], 333 mg/L (≈ 672 µM). For the same compound, in assay [3], the ID50 is 0.1 mg/L (≈ 0.202 µM). This compound had a Hydrolysis in the assay with Candida albicans [5] of 0. In addition, the Transport inhibition in the assay on Candida albicans [6] turned out to be 90%; in the assay with Candida albicans [7], 30%.

Turning to `CC(C)C[C@H](N)C(=O)N[C@H](C(=O)N[C@H](C(=O)O)[C@H]1OC(n2cc(CO)c(=O)[nH]c2=O)[C@H](O)[C@@H]1O)[C@H](O)[C@@H](O)COC(N)=O` (stereo partly specified), the values for the MIC in the assay on Candida albicans [1], with Candida albicans [2] and in the assay on Candida albicans [4] were 333 mg/L (≈ 537 µM), 333 mg/L (≈ 537 µM) and 666 mg/L (≈ 1070 µM), respectively. The compound further came in with an ID50 in assay [3] of 20 mg/L (≈ 32.2 µM). In the assay on Candida albicans [5], this compound yielded a Hydrolysis of 5. Further, the values for the Transport inhibition in the assay with Candida albicans [8] and with Candida albicans [6] were 27% and 0%, respectively.

As to `N[C@@H](Cc1cccc(F)c1)C(=O)N[C@H](C(=O)O)[C@H]1O[C@@H](n2ccc(=O)[nH]c2=O)[C@H](O)[C@@H]1O`, the MIC against Candida albicans [1], in the assay with Candida albicans [2] and in the assay on Candida albicans [4] was above 1000 mg/L in each case. This compound also came in with an ID50 in assay [3] of 2 mg/L (≈ 4.42 µM). In the assay on Candida albicans [5], the Hydrolysis is on record as 33. In addition, the Transport inhibition with Candida albicans [8] was 0%; with Candida albicans [6], 6%.

With `CCCCCCCC(=O)NCCCC[C@H](NC(=O)[C@@H](N)CC(C)C)C(=O)N[C@H](C(=O)O)[C@H]1OC(n2ccc(=O)[nH]c2=O)[C@H](O)[C@@H]1O` (stereo partly specified), the MIC in the assay on Candida albicans [1], against Candida albicans [2] and in the assay with Candida albicans [4] was above 666 mg/L in each case. Besides, the ID50 in assay [3] is 50 mg/L (≈ 76.4 µM). This compound also had a Hydrolysis with Candida albicans [5] of 0. The figures for the Transport inhibition in the assay on Candida albicans [6] and in the assay on Candida albicans [7] were 0% and 32%, respectively.

With `NCCOC[C@H](N)C(=O)N[C@H](C(=O)O)[C@H]1O[C@@H](n2ccc(=O)[nH]c2=O)[C@H](O)[C@@H]1O`, the MIC in the assay on Candida albicans [1], against Candida albicans [2] and in the assay on Candida albicans [4] was above 1000 mg/L throughout. Besides, in assay [3], the ID50 came to 100 mg/L (≈ 240 µM). In the assay on Candida albicans [5], the Hydrolysis worked out at 0. Further, the Transport inhibition in the assay with Candida albicans [8] was found to be 0%; with Candida albicans [6] it was 58%.

`CCCCCCCC(=O)NCCCC[C@H](N)C(=O)N[C@H](C(=O)O)[C@H]1O[C@@H](n2ccc(=O)[nH]c2=O)[C@H](O)[C@@H]1O`: the Transport inhibition with Candida albicans [9] is given as 10%; in the assay on Candida albicans [10], 50%. The MIC in the assay with Candida albicans [1] is 666 mg/L (≈ 1230 µM); with Candida albicans [2], above 666 mg/L; in the assay with Candida albicans [4], above 666 mg/L. The compound further came in with an ID50 in assay [3] of 0.5 mg/L (≈ 0.923 µM). Moreover, in the assay with Candida albicans [5], the Hydrolysis was determined as 0.

As for `CC(C)C[C@H](N)C(=O)N[C@H](C(=O)N[C@H](C(=O)O)[C@H]1OC(n2ccc(=O)[nH]c2=O)[C@H](O)[C@@H]1O)[C@H](C)[C@H](O)c1ccc(O)cn1` (stereo partly specified), the MIC against Candida albicans [1] is 666 mg/L (≈ 1090 µM); in the assay on Candida albicans [2], above 666 mg/L; against Candida albicans [4], above 666 mg/L. In addition, the ID50 in assay [3] amounted to 100 mg/L (≈ 164 µM). The compound further displayed a Hydrolysis in the assay with Candida albicans [5] of 33. Further, the Transport inhibition in the assay on Candida albicans [8] came to 28%; in the assay with Candida albicans [6], 0%.

As for `CCCCCCCC(=O)NCCCC[C@H](NC(=O)[C@@H](N)CCCCNC(=O)CCCCCCC)C(=O)N[C@H](C(=O)O)[C@H]1OC(n2ccc(=O)[nH]c2=O)[C@H](O)[C@@H]1O` (stereo partly specified), the MIC against Candida albicans [1], with Candida albicans [2] and against Candida albicans [4] was above 666 mg/L in each case. In [3], this compound showed an ID50 of 80 mg/L (≈ 101 µM). The Hydrolysis in the assay on Candida albicans [5] is given as 0. Moreover, the Transport inhibition in the assay with Candida albicans [6] was determined as 60%; with Candida albicans [7] it was 56%.

As to `CC(C)C[C@H](N)C(=O)N[C@H](C(=O)N[C@H](C(=O)O)[C@H]1OC(n2cc(C=O)nc2O)[C@H](O)[C@@H]1O)[C@H](C)[C@H](O)c1ccc(O)cn1` (stereo partly specified), the values for the MIC against Candida albicans [1], with Candida albicans [2] and against Candida albicans [4] were 83 mg/L (≈ 136 µM), 166 mg/L (≈ 273 µM) and 333 mg/L (≈ 547 µM), respectively. In assay [3], this compound displayed an ID50 of 30 mg/L (≈ 49.3 µM). In the assay on Candida albicans [5], this compound gave a Hydrolysis of 33. Moreover, the figures for the Transport inhibition in the assay on Candida albicans [6] and with Candida albicans [7] were 0% and 22%, respectively.

In the case of `C[C@@H]([C@H](N)C(=O)N[C@H](C(=O)O)[C@H]1O[C@@H](n2ccc(=O)[nH]c2=O)[C@H](O)[C@@H]1O)[C@H](O)c1ccc(O)cn1` [NIKKOMYCIN], the MIC was 10 mg/L (≈ 20.2 µM) against Candida albicans [1], 20 mg/L (≈ 40.4 µM) against Candida albicans [2] and 666 mg/L (≈ 1340 µM) against Candida albicans [4]. The same compound gave an ID50 in assay [3] of 0.3 mg/L (≈ 0.606 µM). This compound had a Hydrolysis in the assay on Candida albicans [5] of 0. For the same compound, the Transport inhibition in the assay on Candida albicans [8] is recorded as 20%; in the assay on Candida albicans [6], 80%.

As for `NC(=O)OC[C@H](O)[C@@H](O)[C@H](N)C(=O)N[C@H](C(=O)O)[C@H]1O[C@@H](n2cc(CO)c(=O)[nH]c2=O)[C@H](O)[C@@H]1O` [POLYOXIN B], the figures for the MIC with Candida albicans [1], in the assay on Candida albicans [2] and in the assay on Candida albicans [4] were 20 mg/L (≈ 39.4 µM), 40 mg/L (≈ 78.8 µM) and 166 mg/L (≈ 327 µM), respectively. In [3], this compound came in with an ID50 of 0.8 mg/L (≈ 1.58 µM). In addition, the Transport inhibition in the assay with Candida albicans [8] and with Candida albicans [6] was 0% each time.

Take `NC(Cc1cccc(F)c1)C(=O)O` (racemic) [M-FLUOROPHENYLALANINE]: the MIC against Candida albicans [1], against Candida albicans [2] and against Candida albicans [4] was above 1000 mg/L each time.

Turning to `COC(=O)/C=C/C(=O)NC[C@H](N)C(=O)N[C@H](C(=O)O)[C@H]1O[C@@H](n2ccc(=O)[nH]c2=O)[C@H](O)[C@@H]1O`, the MIC against Candida albicans [1] turned out to be 500 mg/L (≈ 1030 µM); in the assay on Candida albicans [2], 250 mg/L (≈ 515 µM); in the assay with Candida albicans [4], 1000 mg/L (≈ 2060 µM). In addition, the ID50 in assay [3] was 100 mg/L (≈ 206 µM). The compound also came in with a Hydrolysis in the assay on Candida albicans [5] of 0. Besides, the values for the Transport inhibition in the assay with Candida albicans [6] and in the assay on Candida albicans [7] were 7% and 0%, respectively.
